Our source for the Activity and EC50 values is ChEMBL document CHEMBL3046199, “Synthesis and antiviral activities of pyrazole derivatives containing an oxime moiety” (J Agric Food Chem, 2008).

For experiment [1], the system named is Tobacco mosaic virus. The experiment is described as follows: In vivo antiviral activity against Tobacco mosaic virus (TMV) infected left side of tobacco leaves assessed as curative effect at 500 ug/ml treated after viral inoculation measured at 3-4 days after viral challenge. In kind it is functional.
The subject of experiment [2] is Tobacco mosaic virus. In words: In vivo antiviral activity against Tobacco mosaic virus (TMV) infected left side of tobacco leaves assessed as inactivation effect at 500 ug/ml co-incubated with virus for 30 min before inoculation onto leaves measured at 3-4 days after viral challenge. In kind it is functional.
Experiment [3] has as its system Tobacco mosaic virus. In words: In vivo antiviral activity against Tobacco mosaic virus (TMV) infected left side of tobacco leaves assessed as protective effect at 500 ug/ml treated 12 hr before viral inoculation measured at 3-4 days after viral challenge. In kind it is functional. An outline of the steps:
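TMV purified from inoculated N. tabacum upper leaves (ground in phosphate buffer, filtered, centrifuged at 10000g, twice PEG-treated, all at 4 °C), concentration from A260. Compound solution smeared on left half of same-age N. tabacum leaves, solvent on right half as control. Leaves inoculated 12 h later by brush with 6 × 10^-3 mg/mL TMV over silicon carbide. Local lesions counted 3-4 days post-inoculation, three repetitions. Inhibition % = (control lesions − treated lesions)/control lesions × 100.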

The test system of experiment [4] is Tobacco mosaic virus. In words: In vivo antiviral activity against Tobacco mosaic virus (TMV) infected left side of tobacco leaves assessed as inactivation effect at […] ug/ml co-incubated with virus for 30 min before inoculation onto leaves measured at 3-4 days after viral challenge. The class given is functional.
Experiment [5] deals with Tobacco mosaic virus. In words: In vivo antiviral activity against Tobacco mosaic virus (TMV) infected left side of tobacco leaves assessed as inactivation effect at 250 ug/ml co-incubated with virus for 30 min before inoculation onto leaves measured at 3-4 days after viral challenge. The class given is functional.
In experiment [6] the test system is Tobacco mosaic virus. In words: In vivo antiviral activity against Tobacco mosaic virus (TMV) infected left side of tobacco leaves assessed as inactivation effect co-incubated with virus for 30 min before inoculation onto leaves measured at 3-4 days after viral challenge. The class given is functional, organism-based.
The test system of experiment [7] is Tobacco mosaic virus. The experiment is described as follows: In vivo antiviral activity against Tobacco mosaic virus (TMV) infected left side of tobacco leaves assessed as inactivation effect at 62.5 ug/ml co-incubated with virus for 30 min before inoculation onto leaves measured at 3-4 days after viral challenge. In kind it is functional.
Experiment [8] concerns Tobacco mosaic virus. In words: In vivo antiviral activity against Tobacco mosaic virus (TMV) infected left side of tobacco leaves assessed as inactivation effect at 125 ug/ml co-incubated with virus for 30 min before inoculation onto leaves measured at 3-4 days after viral challenge. The class given is functional.

In the case of `Cc1ccc(-n2nc(C)c(/C=N/OCc3ccc(Cl)nc3)c2Sc2ccc(F)cc2)cc1`, the figures for the Activity in the experiment with Tobacco mosaic virus [1], in the experiment on Tobacco mosaic virus [2] and in the experiment on Tobacco mosaic virus [3] were 22%, 56.6% and 31%, respectively.
For `Cc1ccc(Sc2c(/C=N/OCc3ccc(Cl)nc3)c(C)nn2-c2ccc(C)cc2)cc1` the same measures were 32.1%, 61% and 15.7%.
The matching figures for `Cc1ccc(-n2nc(C)c(/C=N/OCc3c(C)nn(-c4ccc(Cl)cc4)c3Cl)c2Sc2ccc(F)cc2)cc1`: 31.9%, 43% and 19%.
The matching figures for `Cc1nn(-c2ccccc2)c(Sc2ccc(F)cc2)c1/C=N/OCc1c(C)nn(-c2ccc(Cl)cc2)c1Cl`: 35.6%, 55.9% and 32%.
In the case of `Cc1ccc(Sc2c(/C=N/OCc3c(C)nn(-c4ccc(C)cc4)c3Cl)c(C)nn2-c2ccc(C)cc2)cc1`, the Activity with Tobacco mosaic virus [1] amounted to 38.9%; with Tobacco mosaic virus [2], 51.2%; in the experiment on Tobacco mosaic virus [3], 44.8%.
The matching figures for `Cc1ccc(-n2nc(C)c(CO/N=C/c3c(C)nn(-c4ccc(C)cc4)c3Sc3ccc(F)cc3)c2Cl)cc1`: 22%, 50.9% and 41%.
With `Cc1ccc(Sc2c(/C=N/OCc3c(C)nn(-c4ccc(C)cc4)c3Cl)c(C)nn2-c2ccc(Cl)cc2)cc1`, the figures for the Activity in the experiment with Tobacco mosaic virus [1], in the experiment on Tobacco mosaic virus [2] and with Tobacco mosaic virus [3] were 18.9%, 36.7% and 21%, respectively.
For `Cc1ccc(S(=O)(=O)c2c(/C=N/OCc3ccc(Cl)nc3)c(C)nn2-c2ccccc2)cc1` the same measures were 9%, 45% and 28%.
For `COc1ccc(S(=O)(=O)c2c(/C=N/OCc3ccc(Cl)nc3)c(C)nn2-c2ccccc2)cc1` the same measures were 15.6%, 30.1% and 29.8%.
As for `Cc1nn(-c2ccccc2)c(S(=O)(=O)c2ccc(F)cc2)c1/C=N/OCc1ccc(Cl)nc1`, the Activity in the experiment with Tobacco mosaic virus [1] worked out at 21.7%; in the experiment on Tobacco mosaic virus [2] it was 20.6%; in the experiment on Tobacco mosaic virus [3], 40.2%.
In the case of `Cc1nn(-c2cccc(Cl)c2)c(S(=O)(=O)c2ccc(F)cc2)c1/C=N/OCc1ccc(Cl)nc1`, the Activity amounted to 11% in the experiment with Tobacco mosaic virus [1], 30% in the experiment with Tobacco mosaic virus [2] and 12.9% in the experiment on Tobacco mosaic virus [3].
For `Cc1ccc(S(=O)(=O)c2c(/C=N/OCc3ccc(Cl)nc3)c(C)nn2-c2ccc(Cl)cc2)cc1` the same measures were 9.2%, 33.3% and 31.3%.
The matching figures for `COc1ccc(S(=O)(=O)c2c(/C=N/OCc3ccc(Cl)nc3)c(C)nn2-c2ccc(Cl)cc2)cc1`: 3.6%, 30.9% and 16.4%.
Take `Cc1nn(-c2ccc(Cl)cc2)c(S(=O)(=O)c2ccc(F)cc2)c1/C=N/OCc1ccc(Cl)nc1`: the results for the Activity in the experiment on Tobacco mosaic virus [1], in the experiment with Tobacco mosaic virus [2] and in the experiment on Tobacco mosaic virus [3] were 7.7%, 44.1% and 42.2%, respectively.
For `Cc1ccc(-n2nc(C)c(/C=N/OCc3ccc(Cl)nc3)c2S(=O)(=O)c2ccc(F)cc2)cc1` the same measures were 22%, 11% and 28.2%.
Broadly, the EC50 is the concentration needed to bring the measured effect to its halfway point. `Cc1ccc(Sc2c(/C=N/OCc3ccc(Cl)nc3)c(C)nn2-c2ccccc2)cc1`: the Activity with Tobacco mosaic virus [1] is listed as 47%; in the experiment with Tobacco mosaic virus [4], 40.1%; in the experiment on Tobacco mosaic virus [5], 76%; in the experiment with Tobacco mosaic virus [2], 90.4%; in the experiment with Tobacco mosaic virus [3], 31.3%; in the experiment on Tobacco mosaic virus [7] it was 55.1%. In the experiment with Tobacco mosaic virus [8], the Activity is recorded as 69.2%. Besides, the EC50 with Tobacco mosaic virus [6] is 58.7 µg/mL.
For the molecule `COc1ccc(Sc2c(/C=N/OCc3ccc(Cl)nc3)c(C)nn2-c2ccccc2)cc1`, the Activity in the experiment on Tobacco mosaic virus [1] turned out to be 26.6%; with Tobacco mosaic virus [4], 32%; in the experiment with Tobacco mosaic virus [5], 65%; with Tobacco mosaic virus [2], 71.2%; in the experiment with Tobacco mosaic virus [3], 16.4%; in the experiment on Tobacco mosaic virus [7] it was 41%. The Activity in the experiment with Tobacco mosaic virus [8] was found to be 48.9%. The EC50 in the experiment with Tobacco mosaic virus [6] came out at 115 µg/mL.
`Cc1nn(-c2ccccc2)c(Sc2ccc(F)cc2)c1/C=N/OCc1ccc(Cl)nc1`: the Activity in the experiment on Tobacco mosaic virus [1] turned out to be 24%; with Tobacco mosaic virus [2], 65.9%; in the experiment with Tobacco mosaic virus [3] it was 18.9%.
Turning to `Cc1nn(-c2cccc(Cl)c2)c(Sc2ccc(F)cc2)c1/C=N/OCc1ccc(Cl)nc1`, the Activity worked out at 34.3% in the experiment on Tobacco mosaic virus [1], 61.7% with Tobacco mosaic virus [2] and 28.6% with Tobacco mosaic virus [3].
For the molecule `Cc1ccc(Sc2c(/C=N/OCc3ccc(Cl)nc3)c(C)nn2-c2ccc(Cl)cc2)cc1`, the Activity is 26% in the experiment on Tobacco mosaic virus [1], 61.2% in the experiment with Tobacco mosaic virus [2] and 37.7% with Tobacco mosaic virus [3].
For `COc1ccc(Sc2c(/C=N/OCc3ccc(Cl)nc3)c(C)nn2-c2ccc(Cl)cc2)cc1` the same measures were 12.9%, 34.5% and 22%.
Take `Cc1nn(-c2ccc(Cl)cc2)c(Sc2ccc(F)cc2)c1/C=N/OCc1ccc(Cl)nc1`: the Activity with Tobacco mosaic virus [1] worked out at 37.3%; with Tobacco mosaic virus [4], 40.6%; with Tobacco mosaic virus [5] it was 65.7%; in the experiment on Tobacco mosaic virus [2], 80.6%; in the experiment with Tobacco mosaic virus [3] it was 43.5%; in the experiment with Tobacco mosaic virus [7] it was 51.2%. The Activity with Tobacco mosaic virus [8] amounted to 53%. In the experiment on Tobacco mosaic virus [6], the concentration giving a half-maximal response (EC50) came out at 65.3 µg/mL.
For the molecule `CNCC(=O)N[C@@H](CO)C(=O)N[C@H]1[C@H](O)[C@@H](O)[C@H](n2ccc(N)nc2=O)O[C@@H]1C(N)=O` [NINGNANMYCIN], the Activity stood at 54.8% in the experiment with Tobacco mosaic virus [1]; 44% with Tobacco mosaic virus [4]; 81.1% in the experiment on Tobacco mosaic virus [5]; 98% in the experiment with Tobacco mosaic virus [2]; 57% in the experiment on Tobacco mosaic virus [3]; 59.9% in the experiment with Tobacco mosaic virus [7]. Further, the Activity with Tobacco mosaic virus [8] was determined as 72%. Further, the EC50 with Tobacco mosaic virus [6] worked out at 52.7 µg/mL.
